# Source: ChEMBL document CHEMBL4385606, “3,5,7-Substituted Pyrazolo[4,3- d]pyrimidine Inhibitors of Cyclin-Dependent Kinases and Their Evaluation in Lymphoma Models” (J Med Chem, 2019)
# The source made the active and inactive calls. The calls are words filed in the database; no cut-off is given here.
# Key:
# [1] = biological target: Serine/threonine-protein kinase Chk2 (Homo sapiens, UniProt O96017); assay: Inhibition of CHK2 (unknown origin) assessed as residual activity at 1 uM relative to control
# Method in brief: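 Single-concentration screen at 1 µM across a panel of 50 protein kinases sampling the human kinome; read-out is residual kinase activity (%).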
# [2] = biological target: Casein kinase I isoform delta (Homo sapiens, UniProt P48730); assay: Inhibition of CK1delta (unknown origin)
# OCI-Ly3 = assay: Antiproliferative activity against human OCI-LY3 cells assessed as growth inhibition measured after 72 hrs by calcein AM dye-based fluorescence assay; type: functional, cell-based; conditions: OCI-Ly3, 72 h
# Method in brief: (§1)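 Cells exposed in triplicate to six concentrations for 72 h; calcein AM added for 1 h, live-cell fluorescence read at 485/538 nm (ex/em). GI50 taken from dose-response curves.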
# OCI-Ly7 = assay: Antiproliferative activity against human OCI-LY7 cells assessed as growth inhibition measured after 72 hrs by calcein AM dye-based fluorescence assay; type: functional, cell-based; conditions: OCI-Ly7, 72 h; method in brief: as §1
# [3] = Antiproliferative activity against human UPF7U cells assessed as growth inhibition measured after 72 hrs by calcein AM dye-based fluorescence assay; type: functional, cell-based; method in brief: as §1
# Ramos = assay: Antiproliferative activity against human Ramos cells assessed as growth inhibition measured after 72 hrs by calcein AM dye-based fluorescence assay; type: functional, cell-based; method in brief: as §1
# Raji = assay: Antiproliferative activity against human Raji cells assessed as growth inhibition measured after 72 hrs by calcein AM dye-based fluorescence assay; type: functional, cell-based; method in brief: as §1
# RPMI-8226 = assay: Antiproliferative activity against human RPMI8226 cells assessed as growth inhibition measured after 72 hrs by calcein AM dye-based fluorescence assay; type: functional, cell-based; conditions: RPMI-8226, 72 h
# [4] = system: Panel NCI-60 (60 carcinoma cell lines); assay: Antiproliferative activity against human NCI60 cells after 48 hrs by sulforhodamine B assay; type: functional
# Homo sapiens [5] = organism: Homo sapiens; assay: Induction of apoptosis in human Mino cells assessed as induction of PARP1 cleavage at 12.5 nM after 2 to 24 hrs by immunoblotting analysis; type: functional, cell-based
# Method in brief: (§2)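 Lymphoma cell lines were cultured as the providers instruct and exposed to compound at several doses or for several times. Lysates were run on SDS-PAGE and blotted to nitrocellulose. Blots were blocked, incubated overnight with primary antibodies diluted in PBS with 5% milk and 0.1% Tween 20, then with peroxidase-conjugated secondaries, and detected by chemiluminescence on a CCD camera.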
# Homo sapiens [6] = organism: Homo sapiens; assay: Induction of apoptosis in human Mino cells assessed as reduction in MCL1 expression at 1.5 to 12.5 nM after 24 hrs by immunoblotting analysis; type: functional, cell-based; method in brief: as §2
# [7] = biological target: Cyclin-dependent kinase 2 (Homo sapiens) (UniProt P24941); assay: Inhibition of CDK2 in human Mino cells assessed as decrease in phosphorylation of RNA polymerase 2 C-terminal domain at Ser 5 residue at 12.5 nM by immunoblotting analysis; type: cell-based; conditions: TDE = time-dependent effect
# Method in brief: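 MINO lymphoma cells were treated at 12.5 nM, with time points over 24 h. Lysates were separated by SDS-PAGE and blotted to nitrocellulose. Phospho-RNA polymerase II CTD (Ser2, Ser5) and phospho-Rb (Ser608, Ser780) were probed with primary antibodies overnight and peroxidase-conjugated secondaries. Detection was by chemiluminescence on a CCD camera.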
# [8] = biological target: Cyclin-dependent kinase 9 (Homo sapiens) (UniProt P50750); assay: Inhibition of CDK9 in human Mino cells assessed as decrease in phosphorylation of RNA polymerase 2 C-terminal domain at Ser 2 residue at 12.5 nM by immunoblotting analysis; type: cell-based; conditions: TDE = time-dependent effect
# Method in brief: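 MINO lymphoma cells exposed to 12.5 nM for up to 24 h (time course). Lysates separated by SDS-PAGE, transferred to nitrocellulose, probed overnight with specific primary antibodies diluted in PBS with 5% milk and 0.1% Tween 20, then peroxidase-conjugated secondaries; chemiluminescence imaged with a CCD camera.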
# Homo sapiens [9] = assay: Antitumor activity against patient-derived VFN-M1 cells xenografted in NSG mouse assessed as inhibition of tumor growth at 10 mg/kg, iv administered daily measured every day during compound dosing by caliper method; type: functional, organism-based
# Method in brief: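 Female NSG mice, 8-12 weeks old, given cells s.c.; once all had palpable tumors, daily i.v. tail-vein dosing at 10 mg/kg in PBS. Two perpendicular tumor diameters measured daily by caliper. Study ended when any mouse's tumor reached ≥2 cm. Groups: MINO n=10, MAVER-1 n=12, Hbl-2 n=8, VFN-M1 PDX n=10.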
# Mus musculus [10] = assay: Ex vivo antitumor activity against human Mino cells xenografted NSG mouse assessed as down regulation of MCL1 expression at 5 to 10 mg/kg, iv measured after 24 hrs by immunoblotting analysis; type: functional, organism-based
# Method in brief: (§3)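 NSG mice bearing palpable s.c. tumors received a single i.v. dose (5 or 10 mg/kg) and were euthanized after 24 h. Excised tumors were filtered through 45 µm nylon mesh, lysed and run on SDS-PAGE, transferred to nitrocellulose, probed overnight with primary antibodies in PBS with 5% milk and 0.1% Tween 20, then peroxidase secondaries, with chemiluminescent detection.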
# Mus musculus [11] = assay: Ex vivo antitumor activity against Maver1 xenografted NSG mouse assessed as increase in cleaved caspase9 expression at 10 mg/kg, iv measured after 24 hrs by immunoblotting analysis; type: functional, organism-based; method in brief: as §3
# Maver1 [12] = assay: Induction of apoptosis in human Maver1 cells assessed as reduction in XIAP expression at 1.5 to 12.5 nM after 24 hrs by immunoblot analysis; type: functional, cell-based; method in brief: as §2
# Homo sapiens [13] = organism: Homo sapiens; assay: Induction of apoptosis in human UPF1H cells assessed as reduction in MCL1 expression at 12.5 to 100 nM after 24 hrs by immunoblot analysis; type: functional, cell-based; method in brief: as §2
# Maver1 [14] = assay: Induction of apoptosis in human Maver1 cells assessed as reduction in MCL1 expression at 1.5 to 12.5 nM after 24 hrs by immunoblot analysis; type: functional, cell-based; method in brief: as §2
# Mus musculus [15] = assay: Ex vivo antitumor activity against human UPF1H cells xenografted NSG mouse assessed as increase in cleaved caspase 7 expression at 5 to 10 mg/kg, iv measured after 24 hrs by immunoblotting analysis; type: functional, organism-based
# Method in brief: (§4)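 Female NSG mice, 8-12 weeks old, implanted s.c. with lymphoma cells. Once tumors were palpable, mice received a single tail-vein i.v. dose (5 or 10 mg/kg) of compound dissolved in PBS. Mice were euthanized 24 h later. Tumors were excised, filtered through 45 µm nylon mesh and lysed, then proteins were analysed by immunoblotting.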
# Mus musculus [16] = assay: Ex vivo antitumor activity against human UPF1H cells xenografted NSG mouse assessed as down regulation of XIAP expression at 5 to 10 mg/kg, iv measured after 24 hrs by immunoblotting analysis; type: functional, organism-based; method in brief: as §4
# Mus musculus [17] = assay: Ex vivo antitumor activity against human UPF1H cells xenografted NSG mouse assessed as down regulation of MCL1 expression at 5 to 10 mg/kg, iv measured after 24 hrs by immunoblotting analysis; type: functional, organism-based; method in brief: as §4
# Mus musculus [18] = assay: Ex vivo antitumor activity against human Mino cells xenografted NSG mouse decrease in phosphorylation of RNA polymerase 2 C-terminal domain at Ser 2 residue at 5 to 10 mg/kg, iv measured after 24 hrs by immunoblotting analysis; type: functional, organism-based; method in brief: as §4
# Homo sapiens [19] = assay: Antitumor activity against human HBL2 cells xenografted in NSG mouse assessed as inhibition of tumor growth at 10 mg/kg, iv administered daily measured every day during compound dosing by caliper method
# Chain of Casein kinase I isoform delta (P48730 whole entry, canonical isoform): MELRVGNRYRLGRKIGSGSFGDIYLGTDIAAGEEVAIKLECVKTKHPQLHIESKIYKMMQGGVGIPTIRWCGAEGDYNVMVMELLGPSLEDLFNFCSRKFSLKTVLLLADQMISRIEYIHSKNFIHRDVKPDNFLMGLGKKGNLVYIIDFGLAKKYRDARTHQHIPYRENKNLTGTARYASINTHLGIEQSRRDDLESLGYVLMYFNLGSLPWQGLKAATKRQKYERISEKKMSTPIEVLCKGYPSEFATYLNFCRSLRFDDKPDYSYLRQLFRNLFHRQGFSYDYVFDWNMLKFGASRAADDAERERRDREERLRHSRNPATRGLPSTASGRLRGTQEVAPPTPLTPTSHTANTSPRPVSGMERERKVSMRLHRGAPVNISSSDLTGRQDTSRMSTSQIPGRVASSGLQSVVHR
# Chain of Cyclin-dependent kinase 9 (Homo sapiens) (P50750 whole entry, the tested form may be a part): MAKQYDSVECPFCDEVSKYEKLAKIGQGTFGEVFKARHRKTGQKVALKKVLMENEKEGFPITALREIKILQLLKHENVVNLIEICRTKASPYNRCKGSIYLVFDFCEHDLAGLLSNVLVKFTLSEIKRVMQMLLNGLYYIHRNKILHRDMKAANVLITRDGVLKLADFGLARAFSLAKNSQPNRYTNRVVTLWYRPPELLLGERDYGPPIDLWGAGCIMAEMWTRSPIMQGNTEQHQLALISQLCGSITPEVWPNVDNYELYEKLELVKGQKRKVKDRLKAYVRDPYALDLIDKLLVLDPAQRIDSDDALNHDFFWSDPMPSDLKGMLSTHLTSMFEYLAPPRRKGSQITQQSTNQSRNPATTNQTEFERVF
# Chain of Serine/threonine-protein kinase Chk2 (O96017 whole entry): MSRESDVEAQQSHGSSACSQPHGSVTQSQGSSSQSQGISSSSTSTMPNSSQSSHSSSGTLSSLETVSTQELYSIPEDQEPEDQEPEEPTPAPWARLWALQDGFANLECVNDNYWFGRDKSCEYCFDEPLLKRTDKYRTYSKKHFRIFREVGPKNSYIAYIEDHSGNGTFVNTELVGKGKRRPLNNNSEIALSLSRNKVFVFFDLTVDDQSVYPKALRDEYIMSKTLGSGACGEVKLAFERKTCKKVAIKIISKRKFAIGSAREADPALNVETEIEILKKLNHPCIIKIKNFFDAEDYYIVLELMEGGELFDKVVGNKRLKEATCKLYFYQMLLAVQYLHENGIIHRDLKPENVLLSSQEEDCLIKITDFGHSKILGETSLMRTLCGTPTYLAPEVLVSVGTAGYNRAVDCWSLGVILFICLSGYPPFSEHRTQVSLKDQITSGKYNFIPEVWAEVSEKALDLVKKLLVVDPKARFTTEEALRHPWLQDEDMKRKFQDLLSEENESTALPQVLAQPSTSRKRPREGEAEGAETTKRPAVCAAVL
structure (smiles),measurement,setting,value
CC(C)c1n[nH]c2c(NCc3ccc(-c4ccccn4)cc3)nc(SCCN)nc12,Activity,[1],18%
same,IC50,[2],45 nM
same,GI50,OCI-Ly3,7 nM
same,IC50,OCI-Ly3,7 nM
same,GI50,OCI-Ly7,14 nM
same,IC50,OCI-Ly7,14 nM
same,GI50,[3],12 nM
same,IC50,[3],12 nM
same,GI50,Ramos,44 nM
same,IC50,Ramos,44 nM
same,GI50,Raji,38 nM
same,IC50,Raji,38 nM
same,GI50,RPMI-8226,21.6 nM
same,GI50,[4],23 nM
same,Activity,Homo sapiens [5],Active
same,Activity,Homo sapiens [6],Active
same,inhibition,[7],Tde
same,inhibition,[8],Tde
same,TGI,Homo sapiens [9],Active
same,Activity,Mus musculus [10],Active
same,Activity,Mus musculus [11],Active
same,Activity,Maver1 [12],Active
same,Activity,Homo sapiens [13],Active
same,Activity,Maver1 [14],Active
same,Activity,Mus musculus [15],Active
same,Activity,Mus musculus [16],Active
same,Activity,Mus musculus [17],Active
same,Activity,Mus musculus [18],Active
same,TGI,Homo sapiens [19],Active
